According to ChEMBL document CHEMBL4177580, “New 5-HT1A, 5HT2A and 5HT2C receptor ligands containing a picolinic nucleus: Synthesis, in vitro and in vivo pharmacological evaluation” (Bioorg Med Chem, 2017):

Tests used:
[1] = target: T1, 5-hydroxytryptamine receptor 2C (Rattus norvegicus, UniProt P08909); experiment: Displacement of [3H]mesulergine from serotonin 5-HT2C receptor in Sprague-Dawley rat brain cortex homogenates incubated for 15 mins by liquid scintillation spectrometry
T1 sequence (P08909 whole entry): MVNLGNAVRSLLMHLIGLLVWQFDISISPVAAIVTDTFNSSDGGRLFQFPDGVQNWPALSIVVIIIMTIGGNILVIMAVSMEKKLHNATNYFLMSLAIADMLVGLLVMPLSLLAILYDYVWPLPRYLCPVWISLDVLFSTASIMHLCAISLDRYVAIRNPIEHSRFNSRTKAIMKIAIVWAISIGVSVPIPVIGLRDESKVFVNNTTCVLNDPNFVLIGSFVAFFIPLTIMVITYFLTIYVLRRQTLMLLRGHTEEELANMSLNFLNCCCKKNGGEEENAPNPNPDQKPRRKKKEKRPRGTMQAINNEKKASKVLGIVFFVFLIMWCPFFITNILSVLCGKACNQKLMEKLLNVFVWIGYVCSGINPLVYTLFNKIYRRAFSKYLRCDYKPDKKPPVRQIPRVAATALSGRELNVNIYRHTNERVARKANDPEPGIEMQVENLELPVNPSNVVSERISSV

Mus musculus [2] = experiment: Toxicity in Swiss albino mouse assessed as reduction in spontaneous locomotor activity at 60 mg/kg, ip dosed 60 mins before test and measured after 30 mins; format: organism-based; settings: in vivo, 0.5 h
Outline: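 Spontaneous locomotion: mice dosed i.p. 60 min before being placed individually in an actometer for 30 min. Distance travelled read at 6 and 30 min. Cages cleaned with 70% ethanol between animals. One-way ANOVA with Dunnett's; mean ± SEM of one experiment.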

[3] = target: 5-hydroxytryptamine receptor 2A (Rattus norvegicus, UniProt P14842); experiment: Displacement of [3H]ketanserin from serotonin 5-HT2A receptor in Sprague-Dawley rat brain cortex homogenates incubated for 15 mins by liquid scintillation spectrometry
Rattus norvegicus = experiment: In-vivo 5-HT1A receptor agonist activity in Wistar rat assessed as induction of lower lip retraction by measuring lower lip retraction score at 30 mg/kg, ip dosed 15 mins before test (reference value: 0.0 +/- 0.0)
[4] = target: T2, Adrenergic receptor alpha-2 (Rattus norvegicus, UniProt P22086+P19328+P22909); experiment: Displacement of [3H]RX 821002 from adrenergic alpha2 receptor in rat cerebral cortex
T2 sequence (P22086 whole entry): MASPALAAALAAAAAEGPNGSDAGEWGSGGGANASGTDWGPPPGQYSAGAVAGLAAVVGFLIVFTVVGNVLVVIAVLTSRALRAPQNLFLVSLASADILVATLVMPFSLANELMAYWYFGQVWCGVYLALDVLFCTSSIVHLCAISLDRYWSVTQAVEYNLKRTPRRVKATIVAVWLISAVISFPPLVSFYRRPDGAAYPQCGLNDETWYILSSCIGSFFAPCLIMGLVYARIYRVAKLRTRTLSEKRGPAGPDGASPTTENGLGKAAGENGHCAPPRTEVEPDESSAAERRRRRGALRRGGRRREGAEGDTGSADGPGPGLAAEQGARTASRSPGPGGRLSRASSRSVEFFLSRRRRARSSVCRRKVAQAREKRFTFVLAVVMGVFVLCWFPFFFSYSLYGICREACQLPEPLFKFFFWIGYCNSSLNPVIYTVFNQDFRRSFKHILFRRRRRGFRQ
T2 sequence (P19328 whole entry): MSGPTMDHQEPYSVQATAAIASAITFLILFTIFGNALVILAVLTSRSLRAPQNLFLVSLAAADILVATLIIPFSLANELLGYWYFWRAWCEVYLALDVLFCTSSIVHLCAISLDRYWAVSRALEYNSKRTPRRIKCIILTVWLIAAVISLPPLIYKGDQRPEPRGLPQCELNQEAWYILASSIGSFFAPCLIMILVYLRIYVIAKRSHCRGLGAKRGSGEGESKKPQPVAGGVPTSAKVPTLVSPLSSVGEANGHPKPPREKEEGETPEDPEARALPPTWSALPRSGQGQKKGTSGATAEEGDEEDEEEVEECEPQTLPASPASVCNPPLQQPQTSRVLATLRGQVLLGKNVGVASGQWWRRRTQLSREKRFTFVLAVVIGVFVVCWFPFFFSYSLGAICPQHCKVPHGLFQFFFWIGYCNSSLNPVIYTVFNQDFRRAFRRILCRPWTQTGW
T2 sequence (P22909 whole entry): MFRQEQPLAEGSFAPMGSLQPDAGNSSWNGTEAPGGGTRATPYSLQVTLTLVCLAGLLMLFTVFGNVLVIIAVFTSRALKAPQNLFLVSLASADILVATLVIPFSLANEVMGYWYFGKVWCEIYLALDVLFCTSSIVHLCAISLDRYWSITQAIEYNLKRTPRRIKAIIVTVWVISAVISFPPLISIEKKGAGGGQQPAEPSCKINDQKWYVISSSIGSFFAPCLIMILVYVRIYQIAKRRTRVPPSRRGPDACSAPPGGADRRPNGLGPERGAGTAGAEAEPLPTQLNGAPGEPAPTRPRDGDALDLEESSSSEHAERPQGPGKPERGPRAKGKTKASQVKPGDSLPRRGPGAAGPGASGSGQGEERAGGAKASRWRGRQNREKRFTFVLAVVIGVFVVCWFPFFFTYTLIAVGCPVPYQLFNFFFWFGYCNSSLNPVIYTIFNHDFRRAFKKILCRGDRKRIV

[5] = target: T3, 5-hydroxytryptamine receptor 1A (Rattus norvegicus, UniProt P19327); experiment: Displacement of [3H]-8-OH-DPAT from serotonin 5-HT1A receptor in Sprague-Dawley rat brain cortex homogenates incubated for 30 mins by liquid scintillation spectrometry
T3 sequence (P19327 whole entry): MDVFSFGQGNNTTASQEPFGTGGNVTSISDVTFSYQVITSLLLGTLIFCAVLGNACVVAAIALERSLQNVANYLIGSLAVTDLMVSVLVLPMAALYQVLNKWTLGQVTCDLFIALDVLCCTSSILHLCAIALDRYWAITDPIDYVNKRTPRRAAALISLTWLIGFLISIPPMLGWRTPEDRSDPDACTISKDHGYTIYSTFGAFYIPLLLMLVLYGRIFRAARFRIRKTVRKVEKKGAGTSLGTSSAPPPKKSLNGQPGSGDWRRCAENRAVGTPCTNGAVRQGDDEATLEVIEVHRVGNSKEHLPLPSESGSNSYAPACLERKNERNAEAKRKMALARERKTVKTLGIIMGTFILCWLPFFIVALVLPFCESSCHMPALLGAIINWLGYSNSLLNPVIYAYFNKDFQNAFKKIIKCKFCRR

Mus musculus [6] = experiment: Toxicity in Swiss albino mouse assessed as effect on motor coordination at 3.75 to 15 mg/kg, ip dosed 60 mins before test by Chimney test; format: organism-based; settings: in vivo, 1 h
Outline: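 Chimney test in male Swiss mice after i.p. dosing 60 min earlier: impairment defined as failure to climb backwards up a tube (3 cm inner diameter, 25 cm long) within 60 s. Animals pre-trained once daily for 3 days. One-way ANOVA with Dunnett's.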

Sequence of 5-hydroxytryptamine receptor 2A (P14842 whole entry): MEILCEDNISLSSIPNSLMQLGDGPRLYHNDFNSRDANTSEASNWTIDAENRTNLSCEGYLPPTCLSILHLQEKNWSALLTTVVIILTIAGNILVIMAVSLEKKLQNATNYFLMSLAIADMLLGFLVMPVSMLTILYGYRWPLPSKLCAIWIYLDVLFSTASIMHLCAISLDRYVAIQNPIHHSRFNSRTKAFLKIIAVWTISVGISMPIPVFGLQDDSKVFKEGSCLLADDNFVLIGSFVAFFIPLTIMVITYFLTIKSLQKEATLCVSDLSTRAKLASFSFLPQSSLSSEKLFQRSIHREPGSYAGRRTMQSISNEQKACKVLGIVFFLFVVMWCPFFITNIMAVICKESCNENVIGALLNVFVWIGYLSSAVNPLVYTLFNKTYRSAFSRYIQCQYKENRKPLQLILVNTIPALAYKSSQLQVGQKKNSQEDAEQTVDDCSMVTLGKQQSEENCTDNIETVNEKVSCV

Ki [1]: > 10 µM
Ki [3]: 74.1 nM
Ki [4]: 4.2 µM
Ki [5]: 0.183 nM
SMILES: O=C(NCCN1CCN(c2ccc(Cl)c(Cl)c2)CC1)c1ccccn1
Activity (Mus musculus [2]): Toxic
Activity_index (Rattus norvegicus): 0.1429
Activity (Mus musculus [6]): Non-Toxic
